# High-throughput results: PubChem, Johns Hopkins Ion Channel Center
# Sampled rows, rich in hits. Any-hit rate of the full collection: about 3.5%.
# MrgX1 antagonist: blocks BAM8-22 activation of human MrgX1 receptor; Q96LB2; MRGX1-HEK293 calcium flux, Fluo-4, BAM8-22 antagonism; hits give low values; B-score at 10 µM; actives 1.3% (n = 310,000); AID 588676;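 active = calcium-response B-score plate-corrected more than 3 library SD below zero, starting fluorescence within 5 deviations, no agonist response on first addition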;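 also: peak minus trough fluorescence over baseline after final BAM8-22 challenge near maximal dose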
# Target sequence (Q96LB2 whole entry, looked up): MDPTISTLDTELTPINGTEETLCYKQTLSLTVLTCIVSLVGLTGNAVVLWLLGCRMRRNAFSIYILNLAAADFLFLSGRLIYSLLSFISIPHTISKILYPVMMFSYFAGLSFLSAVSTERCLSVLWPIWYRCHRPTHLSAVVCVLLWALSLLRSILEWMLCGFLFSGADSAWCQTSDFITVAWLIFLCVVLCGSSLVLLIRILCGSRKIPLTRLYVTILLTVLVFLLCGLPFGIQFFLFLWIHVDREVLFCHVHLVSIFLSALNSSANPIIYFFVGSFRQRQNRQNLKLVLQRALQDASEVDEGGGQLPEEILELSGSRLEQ
# MrgX1 ag: activates human MrgX1 receptor signaling. B-score at 10 µM. actives 0.44% (n = 310,000). MrgX1-HEK293 cells, Fluo-4 calcium fluorescence, agonist mode; hits give high values;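 active = calcium response B-score plate-corrected fluorescence ratio at least 3 library SD, with starting fluorescence B-score inside 5 SD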
#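 System – MrgX1-expressing HEK293 cells · Incubation – cells plated overnight, dye loaded 0.5 h 37 °C, 0.5 h room temperature · Technique – kinetic Fluo-4 NW fluorescence of intracellular calcium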
# RGS4 block: inhibitors of human RGS4; P49798; HEK293 M3R/RGS4 inducible, Fluo-4 calcium flux; hits give high values; triggered by carbachol at its EC20; B-score at 10 µM; actives 0.45% (n = 310,000); AID 463165;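 active = B-score, a plate-corrected calcium signal, over three deviations above library mean, with baseline fluorescence within five deviations of library mean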;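 also: RGS4 expression induced by doxycycline in cells with stable M3 receptor; B-score is computed from the integrated fluorescence ratio over baseline after carbachol; higher B-score means a larger calcium signal and so more RGS4 inhibition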
# Target sequence (P49798 whole entry, looked up): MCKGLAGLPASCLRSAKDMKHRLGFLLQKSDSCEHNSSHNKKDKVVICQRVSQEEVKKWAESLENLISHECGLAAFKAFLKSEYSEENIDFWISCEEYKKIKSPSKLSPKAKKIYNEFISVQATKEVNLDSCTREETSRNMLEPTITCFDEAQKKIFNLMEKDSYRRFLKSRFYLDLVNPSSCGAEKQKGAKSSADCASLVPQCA
# RGS4 act: RGS4 potentiation or activation. HEK293 M3R/inducible RGS4, carbachol calcium flux Fluo4; hits give low values. B-score at 10 µM. actives 0.92% (n = 310,000). AID 463111;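 active = B-score of the integrated calcium signal more than 4 SD below the library mean, with starting fluorescence not abnormally high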;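 also: negative B-score means reduced calcium response which marks RGS4 activation or potentiation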
#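 System: HEK293 FlpIn-TREx cells, stable M3R, doxycycline-inducible RGS4. Timing: overnight RGS4 induction, 30 min dye load 37 °C, 20 min compound RT. Also added: carbachol, ECmax concentration. Measured by: Fluo4 fluorescence kinetic imaging of calcium. Evaluation: integrated calcium ratio converted to B score.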
# MrgX1 PAM: allosterically activates human MrgX1 receptor signaling. Q96LB2. MrgX1-HEK293, Fluo-4 calcium flux, FDSS; hits give high values. B-score at 10 µM. actives 0.63% (n = 310,000). AID 588675;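 active = plate-corrected calcium response at least 3 library SD above typical, normal starting fluorescence, not activating the receptor alone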;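 also: compound read alongside a low EC10 to EC30 dose of BAM8-22 agonist; peak minus trough fluorescence over baseline measured at the second addition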
# MrgX1 PAM conf: reconfirmed allosteric activator of human MrgX1 receptor; actives 13% (n = 1,200); AID 602413; shares compounds with MrgX1 PAM; activation (ratio percentage), % at 10 µM; MrgX1-HEK293, Fluo-4 calcium fluorescence, FDSS;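 active = ratio at least 3 SD above the weak peptide control, stable starting fluorescence, no direct agonism earlier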;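 also: compound followed by low BAM8-22 agonist challenge near EC20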
# HEK293 Ca flux: counter-screen for MrgX1 antagonists: effect in parental HEK293 cells | shares compounds with MrgX1 antagonist | Fluo-4 calcium fluorescence, FDSS | fluorescence ratio F(max-min)/F0 at 10 µM | actives 2% (n = 4,000);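 active = duplicate-averaged calcium fluorescence ratio at least three times the standard deviation of buffer wells, a nonspecific response in parental cells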
# HEK293 Ca counter: counter-screen for MrgX1 allosteric activators: effect in parental HEK293 cells | fluorescence ratio F(max-min)/F0 at 10 µM | AID 624114 | parental HEK293 calcium flux, Fluo-4 fluorescence ratio; hits give high values | actives 0.4% (n = 4,000) | shares compounds with MrgX1 antagonist;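 active = calcium fluorescence ratio, averaged over duplicates, at least 3 SD of the buffer-well ratio, meaning a nonspecific response in receptor-free cells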;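 also: untransfected parental HEK293 lacking MrgX1 used as counterscreen for MrgX1 allosteric activators; fluorescence change taken during the second addition on a kinetic imager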
# HEK293 Ca cntr2: MrgX1 activator counter-screen hit in parental HEK293 cells; AID 624115; fluorescence ratio F(max-min)/F0 at 10 µM; Fluo-4 calcium fluorescence (FDSS); hits give high values; shares compounds with MrgX1 antagonist; actives 8.7% (n = 4,000);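 active = calcium fluorescence ratio at least three times the spread of buffer wells, meaning a non-specific response in parental cells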
# * marks the source's active call; other numbers are inactive results; i = inactive; · = not tested or not shown.
SMILES,MrgX1 antagonist,MrgX1 ag,RGS4 block,RGS4 act,MrgX1 PAM,MrgX1 PAM conf,HEK293 Ca flux,HEK293 Ca counter,HEK293 Ca cntr2
c1ccc(-n2nnnc2Cc2nnnn2-c2ccccc2)cc1,i,i,i,i,i,·,·,·,·
Cc1c(C(=O)NCc2ccc3c(c2)cc(C)n3C)cccc1[N+](=O)[O-],i,i,i,i,i,·,·,·,·
Cc1nn(C)c(Cl)c1C(=O)NCC(=O)Nc1ccc(C(C)C)cc1,i,i,i,i,i,·,·,·,·
CNc1nc(Sc2cccc(C(F)(F)F)c2)cc(C(F)(F)F)n1,i,i,i,i,10.3*,i,i,i,i
CCCOc1ccc(CNC(=O)c2ccc3c(c2)N(CC)CCS3)cc1,i,i,i,i,i,·,·,·,·
CC(=Nc1ccccc1O)c1sc2ccccc2c1O,i,i,i,i,i,·,·,·,·
Fc1ccc(-c2cn(-c3ccccc3)c3[n+]2CCS3)cc1,i,i,i,i,i,·,·,·,·
Cc1oc2ccc(O)cc2c1C(=O)c1ccc(F)cc1,i,i,i,i,6.8*,i,i,i,i
CCCCCCCc1n[nH]c(=S)n1Cc1ccccc1,i,i,i,i,i,·,·,·,·
CCOC(=O)c1nn(-c2ccc3c(c2)CCN3C(C)=O)cc1O,i,i,i,i,i,·,·,·,·
Cc1ccc(N(CCC#N)C(=O)COC(=O)c2ccccn2)cc1,i,i,i,i,i,·,·,·,·
Cc1cccc(Oc2ncnc3oc(-c4ccccc4)cc23)c1C,i,i,i,i,12.3*,7.6%*,i,i,i
Cc1ccc(S(=O)(=O)N(CCC#N)C2CCCCC2)c2nsnc12,i,i,i,i,6.8*,i,i,i,i
OCC1CCCN(c2ncnc3scc(-c4ccccc4)c23)C1 (stereo not given),i,i,i,i,6.48*,i,i,i,i
Cc1cc(C)n(/N=C/c2cc(Cl)cc(Cl)c2O)c(=O)c1,i,i,i,i,21.1*,i,0.426*,i,76.7*
CNC[C@@H](Cc1ccccc1)NC[C@@H](CC1CCCCC1)NCCCc1ccccc1,i,i,i,i,i,·,·,·,·
Cc1ccc2c(c1)cc(CN(Cc1cccnc1)C(=O)c1ccccc1)c1nnnn12,i,i,i,i,i,·,·,·,·
O=C(CCc1nc(-c2ccccc2)c(-c2ccccc2)o1)OCc1ccc(Br)cc1,i,i,i,i,19.7*,i,i,i,i
O=C(OCc1nnc(-c2ccccc2)o1)c1cn(-c2ccccc2)nc1-c1ccccc1,i,i,i,i,i,·,·,·,·
CCS(=O)(=O)c1nn2c(N)c(/C=C3/C=CC(=O)C(OC)=C3)c(=O)nc2s1,i,i,i,i,27.8*,i,i,i,62.9*
COc1ccc(-c2csc(NC(=O)CCCc3nc4ccccc4c(=O)[nH]3)n2)cc1OC,i,i,i,-7.4*,11.1*,i,i,i,i
CC(NC(=O)c1ccco1)c1nc(-c2ccccc2)no1 (stereo not given),i,i,i,i,i,·,·,·,·
CCOC(=O)C1=C(COC(=O)c2cc(Br)c(Br)s2)NC(=O)NC1C (stereo not given),i,i,i,i,9.81*,i,i,i,i
S=C(Nc1ccc(Oc2ccccc2)cc1)Nc1cccnc1,i,i,i,i,i,·,·,·,·
